Compound activity: PubChem, several laboratories
PKD1 kinase inh: PKD1 (human) kinase inhibition | Q15139 | PKD1 kinase fluorescence polarization assay | inhibition, % (no concentration beside the values) | 0.056% of 200,000 active
Rad51 HR inh: blocks human Rad51 in homologous recombination; Q06609; hRad51 DNA strand exchange, fluorescence dequenching; inhibition, % at 10 µM; 0.085% of 200,000 active;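 active means inhibition above 40% at the single screening dose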
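Test system: preformed human Rad51 ssDNA filaments. Compound dosing: single dose, 10 µM final compound. Incubation: filaments 15 min 37 °C, then compound 30 min. Technique: FRET fluorescence dequenching, excitation 485 nm, emission 520 nm. Read-out basis: percent inhibition from fluorescence, normalised to plate control and blank means. Benchmarks: plate controls and plate blanks.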
Arbovirus inh: blocks arbovirus infection | arbovirus infection cell-based antiviral screen | inhibition, % at 10 µM | 0.37% of 200,000 active | AID 1251; in the data active means inhibition above about 30%
CHOP inh: inhibitors of CHOP induction in ER stress response | CHO-K1 CHOP-promoter luciferase, tunicamycin-induced, 15-18 h | inhibition, % at 10 µM | 3.8% of 220,000 active | AID 2732;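 active means compounds that reduced the stress-induced luciferase reporter signal by more than about 70% of percent inhibition, limit read from the data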
Wee1 degr inh: human Wee1 degradation inhibition, primary screen | P30291 | 1.2% of 220,000 active | HeLa Luc-Wee1K328M stability, luciferase luminescence; 100% = proteasome inhibitor MG132 effect | AID 1321 | reporter increase, % at 5 µM;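 active means activation above the mean of all tested compounds plus 3 SD, set per screening run, cut at about 8.8% in these data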;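 further: cells exposed to compound for 20 h before luminescence read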
L major viab: inhibitors of Leishmania major promastigote growth | inhibition, % at 10 µM | Leishmania major promastigotes, resazurin fluorescence viability | 9% of 200,000 active | AID 1063;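 further: promastigotes grown with compound for 44 hours at 28 °C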
Large screens that a line does not name were inactive. Sampled rows, rich in hits. Any-hit rate of the full collection: about 12%. Unless noted, no stated cut-off is given here; in the data, active means inhibition above about 50%; inactive means the rest.

Cn1c(CSc2ncccn2)nnc1SCC(=O)N1CCCc2ccccc21	none (no result: Rad51 HR inh)
CCOC(=O)/C(C(=O)Nc1ccc(Cl)cc1Cl)=C1/NC(C)(C)Cc2ccccc21	L major viab 73
O=C(Cn1c(=O)n(Cc2ccco2)c(=O)c2c3c(sc21)CCCCC3)c1ccccc1	none
CCCc1cc(-c2nc(-c3ccc(Br)cc3)cs2)ccn1	L major viab 60
Cc1nc(C)c(C(=O)Nc2ccc(Oc3ccccc3)cc2)o1	L major viab 76 (no result: CHOP inh)
CN1CCN(CCCC(=O)c2ccc(F)cc2)CC1	none
COC(=O)c1ccc(NC(=O)CSC2=NC(=O)C(c3ccccc3)C(=O)N2)cc1 (stereo unspecified)	L major viab 52.7
Oc1ccc(Br)cc1/C=N/N1CCN(Cc2ccccc2)CC1	none
COc1ccc(CN(C(=O)Cc2c[nH]c3ccccc23)C(C(=O)NC2CCCCC2)c2ccc(C)o2)cc1 (stereo unspecified)	L major viab 69
Cc1cccc(Nc2nc(-c3cccs3)cs2)n1	Wee1 degr inh 18, L major viab 57
O=S(=O)(Nc1nc2ccccc2nc1Nc1cccc(S(=O)(=O)N2CCCCC2)c1)c1ccccc1	CHOP inh 75, L major viab 69
COCc1cc(CN2CCCC2)c(O)c2ncccc12	L major viab 100 (no result: CHOP inh)
O=C1C(Nc2ccccc2)=C(N2CCCCC2)C(=O)c2ccccc21	L major viab 97
CCc1nc(C)cn1S(=O)(=O)c1cc(Br)c(C)cc1OC	L major viab 99
Cc1cccnc1NC(=O)NC(=O)c1ccc(C(C)(C)C)s1	none (no result: PKD1 kinase inh, Arbovirus inh, L major viab)
O=C(CCC(=O)NNC(=O)c1ccccc1[N+](=O)[O-])NCc1ccccc1	none
Fc1ccc(Cn2nnc(-c3ccc(CN4CCOCC4)cc3)n2)cc1	L major viab 95
Cc1ccc(C(=O)N/N=C/c2cccc(OC(=O)/C=C/c3ccco3)c2)cn1	none
CCOC(=O)Cn1cc(/C=C/[N+](=O)[O-])c2ccccc21	none
COc1ccccc1NS(=O)(=O)c1ccc(C)c(NC(=O)c2ccc(S(=O)(=O)N3CCCCCC3)cc2)c1	L major viab 97
CCOc1ccc(NC(=O)c2cc3ccccc3cc2O)cc1	CHOP inh 75 (no result: PKD1 kinase inh, Arbovirus inh, L major viab)
COc1ccc(-n2c(-c3ccccc3)cc3c2CCCC3=O)cc1	L major viab 80
COc1ccc(NC(=O)c2cccc(S(=O)(=O)N(C)c3ccccc3)c2)cn1	L major viab 72
Cc1sc(NC(=O)c2ccccc2)c(C(=O)c2ccccc2)c1C	none
Cc1ccc(NC(=O)c2ccncc2)cc1S(=O)(=O)N(C)C	none
Cc1cccc(-c2nc(=S)c3c(o2)CCCC3)c1	CHOP inh 77 (no result: Rad51 HR inh)
CCCc1nnc(SCC(=O)O)n1CC	none (no result: PKD1 kinase inh, Arbovirus inh, L major viab)
Cc1ccc(C(=O)O/N=C/c2ccc3c(c2)OCO3)cc1	L major viab 59
